Blank lines part the entries; values can stand above or below the compound they belong to.
How the values were obtained:
[1] = Permeability of compound at pH 7.4 by PAMPA assay; type: ADME
Procedure, shortened: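 Passive diffusion across an artificial membrane of 2% phosphatidylcholine in dodecane. Test compound at 10 μM was incubated 16 h at 30 °C, with donor pH 5, 6.5 or 7.4.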

[2] = biological target: T1, Protein-cysteine N-palmitoyltransferase HHAT (Homo sapiens, UniProt Q5VTY9); assay: Inhibition of HHAT in human HEK293a SHH+ cells incubated with compound for 24 hrs followed by transferred into SHH-Light2 cells cellular incubated for 48 hrs by Renilla/Firefly luciferase reporter assay; type: cell-based, HEK293-A
Procedure, shortened: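 HEK293a SHH+ cells (120,000/well) were given compound (0.041–30 μM final) or 0.2% DMSO for 24 h. Conditioned medium was cleared at 1000g and added to SHH-Light2 cells (NIH3T3-derived, Gli-Firefly plus constitutive Renilla) in triplicate wells for 48 h.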

[3] = biological target: T1, Protein-cysteine N-palmitoyltransferase HHAT; assay: Inhibition of human recombinant HHAT using SHH-FAM peptide as substrate at 50 uM for 30 mins by acylation coupled lipophilic induction of polarization (acyl-cLIP) assay relative to control
Procedure, shortened: (§1)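 DDM-solubilized recombinant HHAT mixed with SHH N-terminal FAM peptide and inhibitor or DMSO in MES buffer pH 6.5 with DTT, TCEP and BSA. Reaction started with palmitoyl-CoA; fluorescence anisotropy followed over 30 min in quadruplicate wells. Initial rates from linear regression were normalized to DMSO and no-enzyme controls.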

[4] = biological target: T1, Protein-cysteine N-palmitoyltransferase HHAT; assay: Inhibition of human recombinant HHAT using SHH-FAM peptide as substrate at 25 uM for 30 mins by acylation coupled lipophilic induction of polarization (acyl-cLIP) assay relative to control; procedure, shortened: as §1
[5] = Cytotoxicity against human SHH+ HEK293a cells assessed as cell viability at 25 uM measured after 72 hrs by MTS assay relative to control; type: toxicity, cell-based, HEK293-A; conditions: read-out: Activity
[6] = biological target: T1, Protein-cysteine N-palmitoyltransferase HHAT; assay: Inhibition of human recombinant HHAT using SHH-FAM peptide as substrate for 30 mins by acylation coupled lipophilic induction of polarization (acyl-cLIP) assay; procedure, shortened: as §1
[7] = Cytotoxicity against human SHH+ HEK293a cells assessed as cell viability at 12.5 uM measured after 72 hrs by MTS assay relative to control; type: toxicity, cell-based, HEK293-A; conditions: read-out: Activity
[8] = Cytotoxicity against human SHH+ HEK293a cells assessed as cell viability measured after 72 hrs by MTS assay; type: toxicity, cell-based, HEK293-A
Procedure, shortened: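 HEK293a SHH+ cells seeded at 5000/well and cultured 24 h. They were then exposed 72 h to vehicle, puromycin (2 μg/mL) or compound (0.14–100 μM final) in DMEM with 10% FBS. MTS/PMS added for 3 h at 37 °C and absorbance read at 490 nm. Signal normalized to vehicle and puromycin; CC50 from a variable-slope sigmoidal fit.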

[9] = Apparent permeability across apical to basolateral side in human Caco-2 cells at 10 uM pH 7.4 measured after 2 hrs by LC-MS/MS analysis; type: ADME, cell-based; conditions: caco-2, pH 7.4, 2 h
Procedure, shortened: (§2)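 Caco-2 cells grown in DMEM with 10% FBS, penicillin and streptomycin for 10 days, then plated; monolayer confluency checked by TEER. Compound at 10 μM (1% DMSO) in HBSS pH 7.4 added to apical or basal wells and incubated 2 h at 37 °C. Lucifer yellow used to confirm membrane integrity afterwards. Both chambers quantified by LC-MS/MS against a matrix-matched standard curve.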

[10] = Apparent permeability across basolateral to apical side in human Caco-2 cells at 10 uM pH 7.4 measured after 2 hrs by LC-MS/MS analysis; type: ADME, cell-based; conditions: caco-2, pH 7.4, 2 h; procedure, shortened: as §2

T1 sequence (Q5VTY9 whole entry): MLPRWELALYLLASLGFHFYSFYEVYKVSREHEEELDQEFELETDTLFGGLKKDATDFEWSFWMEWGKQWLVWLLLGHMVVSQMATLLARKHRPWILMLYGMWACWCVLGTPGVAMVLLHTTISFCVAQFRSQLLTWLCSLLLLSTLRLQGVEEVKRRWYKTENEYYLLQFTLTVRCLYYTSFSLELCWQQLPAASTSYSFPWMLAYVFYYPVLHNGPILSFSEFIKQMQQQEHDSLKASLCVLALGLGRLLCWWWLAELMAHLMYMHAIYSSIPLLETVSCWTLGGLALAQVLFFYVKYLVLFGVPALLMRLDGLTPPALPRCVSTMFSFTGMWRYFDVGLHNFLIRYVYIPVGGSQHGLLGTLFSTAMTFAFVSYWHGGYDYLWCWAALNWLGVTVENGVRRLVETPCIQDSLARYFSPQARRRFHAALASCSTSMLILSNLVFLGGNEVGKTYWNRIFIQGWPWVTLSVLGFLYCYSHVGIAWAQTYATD

SMILES: CC(=O)N1CCc2sccc2[C@@H]1c1cccc(C)n1
inhibition [3]: 56%

SMILES: CC(=O)N1CCc2ccccc2C1c1ccccc1 (stereo not drawn)
permeability [1]: Permeable

SMILES: Cc1cccc(C2c3ccsc3CCN2C(=O)NCCCC(C)C)n1 (stereo not drawn)
inhibition [3]: 53% | inhibition [4]: 31% | viability at 72 h, 25 µM [5]: 22% | IC50 [6]: 42.3 µM | viability at 72 h, 12.5 µM [7]: 32% | CC50 at 72 h [8]: 6.1 µM

SMILES: c1ccc(C2NCCc3sccc32)cc1 (stereo not drawn)
inhibition [3]: 16%

SMILES: N[C@@H](Cc1ccccc1)C(=O)N1CCc2sccc2C1c1ccccc1 (stereo partly drawn)
inhibition [3]: 6% | inhibition [4]: 3%

SMILES: C=CCNCC(=O)N1CCc2sccc2C1COc1ccc(Cl)cc1 (stereo not drawn)
permeability [1]: Permeable | permeability [9]: Permeable | permeability [10]: Permeable

Now from value to compound:

permeability [1]: Impermeable
SMILES: CCC(C)CNCC(=O)N1CCc2sccc2C1c1cccc(C)c1 (stereo not drawn)

EC50 [2]: > 30 µM
SMILES: Cc1cccc([C@@H]2c3ccsc3CCN2C(=O)CNCC(C)C)n1

inhibition [3]: 91%
SMILES: COc1ccccc1C1c2ccsc2CCN1C(C)=O (stereo not drawn)

IC50 [6]: 4.79 µM
SMILES: CCC(C)CNCC(=O)N1CCc2sccc2C1c1ccccc1O (stereo not drawn)

permeability [1]: Permeable
SMILES: CC(=O)N1CCc2sccc2C1c1ccccc1 (stereo not drawn)

permeability [1]: Permeable
SMILES: CCC(C)CNCC(=O)N1CCc2ccccc2C1c1ccccc1 (stereo not drawn)

permeability [1]: Permeable | permeability [9]: Permeable | permeability [10]: Permeable
SMILES: CCC(C)CNCC(=O)N1CCc2sccc2C1c1cccc(C)n1 (racemic)

Source: ChEMBL document CHEMBL5335799, “Design, Synthesis, and Evaluation of Inhibitors of Hedgehog Acyltransferase” (J Med Chem, 2024)
